Bioassay records from PubChem BioAssay.
iPSC survival up = hiPSC single-cell survival enhancement | AID 602274 | ATPlite luminescence; 100% = ROCK inhibitor wells, 0% = DMSO | 360,000 compounds, 0.044% hits | survival enhancement, % at 20 µM; in the data active = survival enhancement above about 18%;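 note: cells exposed to compounds for 16 hours before the ATP read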
Jurkat NFkB inh = inhibitors of the PMA/ionomycin-induced NF-kB reporter in Jurkat cells. PMA/ionomycin-induced NF-kB luciferase reporter, luminescence. inhibition, % at 4 µM. 330,000 compounds, 0.53% hits; in the data active = inhibition above about 50%
TAG inh = inhibitors of triacylglycerol accumulation; H9c2 cells, Nile Red lipid (TAG) fluorescence; cells loaded with 200 µM oleic acid; inhibition, % at 12.5 µM; 230,000 compounds, 0.66% hits; AID 651582;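 active = pattern-corrected inhibition of lipid staining of at least 50% with the nuclear-stain viability signal not falling by more than 50%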;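 note: 0% = DMSO wells and 100% = triacsin C control wells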
Hep lipid drop = hepatic lipid droplet formation modulation. AML12 mouse hepatocytes, oleate lipid droplets, BODIPY imaging. inhibition, % at 6.5 µM. 240,000 compounds, 0.4% hits. AID 1656;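 active = lipid droplet intensity inhibited by at least 50%, with more than 500 cells counted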
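Test system: AML12 mouse liver cells; schedule: overnight exposure; technique: high-content imaging of BODIPY-stained droplets and DAPI nuclei; read-out: % inhibition of corrected integrated BODIPY droplet signal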
697 NFkB inh = lowers PMA/ionomycin-induced NF-kB signal in 697 B cells; 697 B-cell NF-kB luciferase reporter, 16 h; inhibition, % at 4 µM; 330,000 compounds, 0.33% hits; AID 435022; in the data active = inhibition above about 35%
Gli-Sufu block = antagonists of Gli-Sufu signaling | Sufu-KO-LIGHT fibroblasts, Gli luciferase reporter luminescence | inhibition, % at 5 µM | 340,000 compounds, 0.74% hits;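 active = inhibition above about 55%, limit read from the data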;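 note: 0% = DMSO-treated cells and 100% = wells with medium but no cells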
An asterisk follows results filed as active; x = no result given. Only some compounds are listed: those with a hit (about 1.8% of all), similar ones and a draw of the others.

SMILES	iPSC survival up	Jurkat NFkB inh	TAG inh	Hep lipid drop	697 NFkB inh	Gli-Sufu block
COc1cc(-c2nc(-c3ccc(NC(=O)c4ccc(Br)o4)cc3)no2)cc(OC)c1OC	1	-39	51*	-19	-57	-21
CCOP(=O)(OCC)C(Nc1ccc(OC)cc1)c1ccco1 (stereo unspecified)	0	1	-2	-2	5	6
CC(=O)Oc1ccc(C(=O)NCc2ccco2)cc1	0	15	x	13	15	-11
O=C(COC(=O)/C(=C/c1cccs1)c1cccs1)NC(c1ccccc1)c1ccccc1	0	-3	x	-14	14	6
COC(=O)CNC(=O)C(NC(=O)OCc1ccccc1)C(C)C (stereo unspecified)	-1	-2	-14	10	-7	-3
Cc1nc2ccc(NC(=S)NC3CCCCC3)cc2nc1C	1	-87	6	7	-110	-59
O=c1c2c3nc4ccccc4nc3n(-c3ccc4c(c3)OCCO4)c2ncn1C1CCCC1	0	-2	64*	x	-21	10
CCCOc1cccc(-c2cc(C(=O)NN)c3ccccc3n2)c1	0	-17	x	0	14	-7
Cn1nc(-c2ccccc2)c(C(O)c2ccccc2C(F)(F)F)c1Cl (stereo unspecified)	22*	9	-14	-8	10	7
O=C(Cc1ccccc1F)Nc1nc(-c2ccc(F)c(F)c2)cs1	0	-20	x	-29	-12	-49
C/C(=N\Nc1ncc(Cl)cc1Cl)c1ccccn1	0	x	-24	-145	x	76*
CCC(C)NS(=O)(=O)c1ccc(NC(=O)CNCc2cccs2)cc1 (stereo unspecified)	-1	x	x	x	x	16
COc1cccc2c1C(=O)c1c(O)c3c(c(O)c1C2=O)CC(O)(C(C)=O)CC3OC1CC(N(C)C)C(O)C(C)O1 (stereo unspecified)	-4	x	-38	x	x	69*
COc1cccc(O)c1CN1CCC(C(=O)Nc2ccc(-c3cccc(C)c3)cc2)CC1	0	-10	x	3	-30	40
CS(=O)(=O)N(CCc1ccccc1)CC(=O)N1CCN(c2ccc(F)cc2)CC1	0	-10	6	-26	-13	-9
COC(=O)c1ccc(N)c(N=CC2=C(O)CC(C)(C)CC2=O)c1	-4	-9	x	2	-55	-7
Cc1ccc(S(=O)(=O)c2ccc([N+](=O)[O-])o2)cc1	-1	x	77*	x	x	15
CCc1cc2c(=O)[nH]c(-c3ccccn3)nc2s1	-2	46	x	-82	-180	58*
CN(C(=O)COC(=O)c1nc(Cl)c(Cl)c(Cl)c1Cl)C1CCS(=O)(=O)C1 (stereo unspecified)	42*	x	28	-3	x	-5
Oc1c(C(c2ccccc2Cl)N2CCCC2)ccc2cccnc12 (stereo unspecified)	-1	11	62*	-56	-7	74*
O=C1CCC2(C(=O)O)Sc3ccccc3N12 (stereo unspecified)	21*	-24	x	0	-5	3
CC1CN(C(=O)COc2ccc3ccccc3c2Br)CC(C)O1 (stereo unspecified)	0	-9	6	-22	7	-2
O=C(Nc1ccc(-c2nc3ncccc3o2)cc1)c1ccc(Br)o1	-1	-19	69*	56*	-44	-12
CCCCC(=O)NC(c1ccccc1Cl)c1ccc2cccnc2c1O (stereo unspecified)	0	41	76	-49	-26	86*
CC(=O)c1ccc(N2CCN(C(=O)C3CCN(S(=O)(=O)c4ccc5c(c4)CC(C)N5C(C)=O)CC3)CC2)cc1 (stereo unspecified)	0	9	x	-2	7	27
SMILES	iPSC survival up	Jurkat NFkB inh	TAG inh	Hep lipid drop	697 NFkB inh	Gli-Sufu block
Cc1csc2c(NC3CCN(Cc4ccccc4)CC3)ncnc12	-1	22	-10	23	-31	8
Cc1ccc2nc(-c3ccccc3)c(Cc3ccsc3)n2c1	0	x	x	x	x	x
O=c1c(Cc2ccc(F)cc2)c(O)ccn1CCc1ccccn1	1	7	4	11	16	-4
COC(=O)c1ccc(-c2noc(CN(Cc3ccncc3)CC3CCCO3)n2)cc1 (stereo unspecified)	-1	-3	-10	6	4	8
Cc1cc(C)nc(SCc2ccc(C(=O)N/N=C/c3cccc(O)c3O)cc2)n1	2	42	x	-17	-123	84*
C[C@H](NC(=O)c1ccc(C(C)(C)C)cc1)C(=O)N1CCOCC1	0	-2	14	x	-14	-1
